Results gathered from unrelated publications.
Compare with care: the assays were run in different laboratories.

With `O=c1nc(N2CCN(CC3CCCCC3)CC2)sc2c([N+](=O)[O-])cc(C(F)(F)F)cc12` the concentration was 336 ng/mL (CD-1 mouse, plasma; oral, 100 mg/kg, 8 h).
`CC(C)(O)c1ccccc1-c1ccc2[nH]c(/C=C/c3ccc(C(F)(F)F)cc3)nc2c1` has an MRT of 43.6 h (male human, plasma; oral, 5 mg, single dose, fasted, healthy volunteers).
With `CS(=O)(=O)CCC#N` the MRT was 30.5 h (human, plasma; oral, 300 mg, single dose, fasted).
With `CC(C)(C)c1ccc(O)c(CN(Cc2cc(C(C)(C)C)ccc2O)C2CCC(NC(N)=O)CC2)c1` (stereo not drawn) the half-life was 425 min (male C57BL/6 mouse, brain; intraperitoneal, 10 mg/kg, single dose).
With `CC(C)CN(C[C@@H](O)[C@H](Cc1ccccc1)NC(=O)O[C@H]1CO[C@H]2OCC[C@H]21)S(=O)(=O)c1ccc(N)cc1` the concentration was 4.19 ng/mL (BALB/c mouse, plasma; intravenous, 2.5 mg/kg, 6 h).
For `CC(C)Oc1cccc(-c2cnc(N3CCC(C(N)=O)CC3)s2)c1`, the concentration was 207 ng/g (male Swiss mouse, brain; oral, 30 mg/kg, 1 h, single dose).
`CC(C)(Nc1nc(-c2ccccn2)nc2ccccc12)c1ccccn1` has a concentration of 963 ng/mL (female BALB/c mouse, plasma; intravenous, 1 mg/kg, 15 min).
The concentration of `O=C(O)C1CCN(c2ncc(-c3ccc4c(c3)OCCCO4)s2)CC1` is reported as 1570 ng/mL (male Swiss mouse, plasma; oral, 30 mg/kg, 24 h, single dose).
For `c1cnc2ccc(Nc3nc(NC4CC4)c4nc[nH]c4n3)cc2c1`, the MRT(0-t) was 6.8 h (human, plasma; oral, 400 mg/m², patients).
